Reference: ChEMBL document CHEMBL3862036, “Biphenyl Pyridazinone Derivatives as Inhaled PDE4 Inhibitors: Structural Biology and Structure-Activity Relationships” (J Med Chem, 2016)

Tests used:
Rattus norvegicus [1] = test: Anti-inflammatory activity in Sprague-Dawley rat assessed as inhibition of LPS-induced neutrophilia at 1000 ug/kg, it administered as suspension with Penn-Century micro-sprayer aerosolizer dosed 18 hrs before LPS challenge and measured 22 hrs post dose; type: functional; conditions: inhaled or nasal
Method in brief: (§1)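 Suspensions in PBS/0.2% Tween 80 were homogenized, with lower doses made by 1:10 dilutions. 0.2 mL was given intratracheally by MicroSprayer to isoflurane-anesthetized fasted male Sprague-Dawley rats (230–280 g). At 1 or 18 h, rats received nebulized LPS (30 mL of a 1:100 PBS dilution of 100 mg/10 mL stock) over 40 min. Four hours later, BAL neutrophils were counted by flow cytometry.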

Rattus norvegicus [2] = test: Anti-inflammatory activity in Sprague-Dawley rat assessed as inhibition of LPS-induced neutrophilia at 10 to 1000 ug/kg, it administered as suspension with Penn-Century micro-sprayer aerosolizer dosed 1 hrs before LPS challenge and measured 5 hrs post dose; type: functional; conditions: inhaled or nasal; method in brief: as §1
Rattus norvegicus [3] = test: Anti-inflammatory activity in Sprague-Dawley rat assessed as inhibition of LPS-induced neutrophilia at 1000 ug/kg, it administered as dry powder with lactose carrier through Penn-Century insufflator dosed 18 hrs before LPS challenge and measured 22 hrs post dose; type: functional
Method in brief: (§2)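 Compounds were micronized, comixed with lactose, and 5 mg of the mixture was insufflated intratracheally into isoflurane-anesthetized fasted male Sprague-Dawley rats (230–280 g). LPS aerosol (30 mL of a 1:100 PBS dilution of 100 mg/10 mL stock) was nebulized for 40 min at 1 or 18 h post-dose. BAL was taken 4 h later and neutrophils counted by flow cytometry. Controls: lactose alone, lactose+LPS, fluticasone (10% in lactose).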

Rattus norvegicus [4] = test: Anti-inflammatory activity in Sprague-Dawley rat assessed as inhibition of LPS-induced neutrophilia at 1000 ug/kg, it administered as dry powder with lactose carrier through Penn-Century insufflator dosed 1 hrs before LPS challenge and measured 5 hrs post dose; type: functional; method in brief: as §2
[5] = Inhibition of PDE4 in human whole blood assessed as reduction in LPS-induced TNFalpha production incubated for 24 hrs by ELISA; type: tissue-based
Method in brief: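 Human whole blood was preincubated with LPS (final 1 μg/mL) for 10 min at 37 °C with rocking. 200 μL was added to wells holding increasing inhibitor concentrations in 100% DMSO. Plates were incubated 24 h at 37 °C under agitation, then placed on ice, diluted with PBS and centrifuged at 800g, 4 °C, for 15 min before TNF-α measurement.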

[6] = Inhibition of PDE4 in PBMC (unknown origin) assessed as reduction in LPS-induced TNFalpha production incubated for 24 hrs by ELISA; conditions: Homo sapiens
[7] = Drug metabolism in human liver S9 fraction assessed as glucuronidation in presence of PAPS and UDPGA incubated for 20 mins; type: ADME, subcellular; conditions: read-out: Drug metabolism
Adenosine receptor A1 = target: T1, Adenosine receptor A1 (Homo sapiens, UniProt P30542); test: Antagonist activity at adenosine A1 receptor (unknown origin)
T1 sequence (P30542 whole entry): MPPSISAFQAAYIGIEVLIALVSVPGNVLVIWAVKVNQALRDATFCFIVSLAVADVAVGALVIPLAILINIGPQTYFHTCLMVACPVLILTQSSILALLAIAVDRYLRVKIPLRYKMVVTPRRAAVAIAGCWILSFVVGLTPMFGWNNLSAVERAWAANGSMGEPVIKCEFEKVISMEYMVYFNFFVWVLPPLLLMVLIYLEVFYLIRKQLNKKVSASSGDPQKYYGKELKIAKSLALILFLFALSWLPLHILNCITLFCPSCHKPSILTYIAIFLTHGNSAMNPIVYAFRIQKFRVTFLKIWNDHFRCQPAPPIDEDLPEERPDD

Rattus norvegicus [8] = test: Anti-inflammatory activity in Sprague-Dawley rat assessed as inhibition of LPS-induced neutrophilia at 1000 ug/kg, it administered as suspension with Penn-Century micro-sprayer aerosolizer dosed 1 hrs before LPS challenge and measured 5 hrs post dose; type: functional; conditions: inhaled or nasal; method in brief: as §1
Adenosine receptor A2a = Adenosine receptor A2a (Homo sapiens, UniProt P29274); test: Antagonist activity at adenosine A2a receptor (unknown origin)
Adenosine receptor A2b = target: T2, Adenosine receptor A2b (Homo sapiens, UniProt P29275); test: Antagonist activity at adenosine A2b receptor (unknown origin)
T2 sequence (P29275 whole entry): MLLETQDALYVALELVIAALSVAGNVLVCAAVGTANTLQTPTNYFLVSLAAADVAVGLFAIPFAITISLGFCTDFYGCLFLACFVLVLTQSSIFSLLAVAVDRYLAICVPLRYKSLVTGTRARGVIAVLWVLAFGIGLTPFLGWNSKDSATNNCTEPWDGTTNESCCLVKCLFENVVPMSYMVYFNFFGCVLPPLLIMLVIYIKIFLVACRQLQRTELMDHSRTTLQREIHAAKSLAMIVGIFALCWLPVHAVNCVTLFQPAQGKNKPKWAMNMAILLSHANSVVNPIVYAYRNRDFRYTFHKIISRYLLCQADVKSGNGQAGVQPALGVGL

[9] = Pro-inflammatory activity in Sprague-Dawley rat assessed as induction of neutrophilia at 1000 ug/kg, it administered as dry powder with lactose carrier through Penn-Century insufflator; conditions: in vivo, inhaled_or_intranasal, 1 mg/kg
Rattus norvegicus [10] = test: Anti-inflammatory activity in Sprague-Dawley rat assessed as inhibition of LPS-induced neutrophilia at 100 ug/kg, it administered as suspension with Penn-Century micro-sprayer aerosolizer dosed 1 hrs before LPS challenge and measured 5 hrs post dose; type: functional; conditions: inhaled or nasal; method in brief: as §1
Rattus norvegicus [11] = test: Anti-inflammatory activity in Sprague-Dawley rat assessed as inhibition of LPS-induced neutrophilia at 25 ug/kg, it administered as suspension with Penn-Century micro-sprayer aerosolizer dosed 1 hrs before LPS challenge and measured 5 hrs post dose; type: functional; conditions: inhaled or nasal; method in brief: as §1
Rattus norvegicus [12] = test: Anti-inflammatory activity in Sprague-Dawley rat assessed as inhibition of LPS-induced neutrophilia at 100 ug/kg, it administered as suspension with Penn-Century micro-sprayer aerosolizer dosed 18 hrs before LPS challenge and measured 22 hrs post dose; type: functional; conditions: inhaled or nasal; method in brief: as §1
Rattus norvegicus [13] = test: Anti-inflammatory activity in Sprague-Dawley rat assessed as inhibition of LPS-induced neutrophilia at 300 ug/kg, it administered as suspension with Penn-Century micro-sprayer aerosolizer dosed 18 hrs before LPS challenge and measured 22 hrs post dose; type: functional; conditions: inhaled or nasal; method in brief: as §1

Chain of Adenosine receptor A2a (P29274 whole entry): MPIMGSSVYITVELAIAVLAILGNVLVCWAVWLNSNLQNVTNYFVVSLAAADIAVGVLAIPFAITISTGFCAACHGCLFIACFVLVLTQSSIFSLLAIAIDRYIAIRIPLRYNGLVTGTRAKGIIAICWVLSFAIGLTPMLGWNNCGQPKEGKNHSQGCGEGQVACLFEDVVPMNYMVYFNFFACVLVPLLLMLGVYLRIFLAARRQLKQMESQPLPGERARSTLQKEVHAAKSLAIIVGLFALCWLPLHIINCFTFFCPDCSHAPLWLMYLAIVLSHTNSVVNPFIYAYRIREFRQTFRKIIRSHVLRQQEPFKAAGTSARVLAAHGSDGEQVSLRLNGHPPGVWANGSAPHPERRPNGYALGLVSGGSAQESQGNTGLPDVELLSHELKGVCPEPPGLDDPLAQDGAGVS

Row | SMILES | inhibition in vivo at 1 mg/kg (Rattus norvegicus [1]) [%] | IC50 [5] [nM] | IC50 [6] [nM] | metabolised at 20 min [7] [%] | IC50 (Adenosine receptor A1) [nM] | IC50 (Adenosine receptor A2a) [nM] | IC50 (Adenosine receptor A2b) [nM] | other results
1 | CCn1nc(-c2cccc(-c3cc(F)ccc3O)c2)cc(NC(=O)Nc2c(Cl)cncc2Cl)c1=O | 14 | 207 | 0.88 | 8 |  |  |  | ED50 (Rattus norvegicus [2]): 0.101 mg/kg; inhibition in vivo at 1 mg/kg (Rattus norvegicus [3]): 0%; inhibition in vivo at 1 mg/kg (Rattus norvegicus [4]): 51%
2 | CCn1nc(-c2cccc(-c3cccc(CC(=O)O)c3)c2)cc(NC(=O)Nc2c(Cl)cncc2Cl)c1=O | 16 | 190 | 0.54 | 56 | 5 | 434 | 263 | inhibition in vivo at 1 mg/kg (Rattus norvegicus [8]): 66%
3 | CCn1nc(-c2cccc(-c3cccc(C(=O)NC4CC4)c3)c2)cc(NC(=O)Nc2c(Cl)cncc2Cl)c1=O | 43 | 69 | 0.3 |  | 10 | 33 | 120 | fold change (FC) [9]: 1; inhibition in vivo at 0.1 mg/kg (Rattus norvegicus [10]): 70%; ED50 (Rattus norvegicus [2]): 0.024 mg/kg; inhibition in vivo at 1 mg/kg (Rattus norvegicus [3]): 42%; inhibition in vivo at 1 mg/kg (Rattus norvegicus [4]): 55%
4 | CCn1nc(-c2cccc(-c3cc(C(=O)NCCN4CCOCC4)cc(C(=O)NC4CC4)c3)c2)cc(NC(=O)Nc2c(Cl)cncc2Cl)c1=O |  |  |  |  | > 1000 | > 1000 | > 1000 | inhibition in vivo at 0.025 mg/kg (Rattus norvegicus [11]): 55%; inhibition in vivo at 0.1 mg/kg (Rattus norvegicus [12]): 29%
5 | CCn1nc(-c2cccc(-c3ccc(O)nc3)c2)cc(NC(=O)Nc2c(Cl)cncc2Cl)c1=O |  | 100 | 1.1 |  |  |  |  | 
6 | CCn1nc(-c2cccc(-c3ccccc3O)c2)cc(NC(=O)Nc2c(Cl)cncc2Cl)c1=O |  | 75 | 1.4 | 1.7 |  |  |  | 
7 | CCn1nc(-c2cccc(-c3cccc(C(N)=O)c3)c2)cc(NC(=O)Nc2c(Cl)cncc2Cl)c1=O | 20 | 67 | 0.09 |  |  |  |  | ED50 (Rattus norvegicus [2]): 0.067 mg/kg; inhibition in vivo at 1 mg/kg (Rattus norvegicus [3]): 15%; inhibition in vivo at 1 mg/kg (Rattus norvegicus [4]): 48%
8 | CCn1nc(-c2cccc(-c3cccc(C(=O)O)c3)c2)cc(NC(=O)Nc2c(Cl)cncc2Cl)c1=O |  |  | 2.17 | 9 | 17 | 270 | 222 | 
9 | CCn1nc(-c2cccc(-c3cccc(O)c3F)c2)cc(NC(=O)Nc2c(Cl)cncc2Cl)c1=O |  |  | 0.8 |  |  |  |  | 
10 | CCn1nc(-c2cccc(-c3cccc(C(=O)NCCCCCCCN(C)CCO)c3)c2)cc(NC(=O)Nc2c(Cl)cncc2Cl)c1=O | 27 | 57 | 0.24 |  | 13 | 41 | 206 | inhibition in vivo at 0.1 mg/kg (Rattus norvegicus [10]): 79%
11 | CCn1nc(-c2cccc(-c3ccc(O)cc3F)c2)cc(NC(=O)Nc2c(Cl)cncc2Cl)c1=O |  | 154 | 2.9 | 27 |  |  |  | 
12 | CCn1nc(-c2cccc(-c3cc(C(=O)NC4CC4)cc(C(=O)NC4CC4)c3)c2)cc(NC(=O)Nc2c(Cl)cncc2Cl)c1=O |  |  | 0.4 |  | 324 | > 1000 | > 1000 | inhibition in vivo at 0.025 mg/kg (Rattus norvegicus [11]): 54%; inhibition in vivo at 0.3 mg/kg (Rattus norvegicus [13]): 27%
13 | CCn1nc(-c2ccccc2)c(C(C)=O)c(Nc2ccc(C(=O)O)cc2)c1=O |  |  | 21 |  |  |  |  | 
14 | CCn1nc(-c2cccc(-c3ccc(F)cc3O)c2)cc(NC(=O)Nc2c(Cl)cncc2Cl)c1=O |  | 202 | 1.3 |  |  |  |  | 
15 | CCn1nc(-c2cccc(-c3cc(C#N)cc(C(=O)NC4CC4)c3)c2)cc(NC(=O)Nc2c(Cl)cncc2Cl)c1=O |  |  | 0.19 |  | 634 | > 1000 | > 1000 | 
